In ChEMBL document CHEMBL1811788, “Chaxamycins A-D, bioactive ansamycins from a hyper-arid desert Streptomyces sp” (2011):
In brackets after ≈: the same amount, converted by molar mass.

Key:
Staphylococcus aureus [1] = test: Antibacterial activity against Staphylococcus aureus ATCC 25923 after 18 hrs by microtiter plate reader assay; assay type: functional; conditions: ATCC 25923, 18 h
Staphylococcus aureus [2] = test: Antibacterial activity against Staphylococcus aureus RN4220 after 18 hrs by microtiter plate reader assay; assay type: functional; conditions: RN4220, 18 h
Method in brief: (§1)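 S. aureus grown in Müller-Hinton broth to early stationary phase, diluted to OD650 = 0.0005. Broth microdilution in triplicate, with at least two independent cultures per strain. Test compound (32–0.016 μg/mL) and rifampicin control (0.03–0.001 μg/mL) dissolved in DMSO (up to 0.63%). Incubated 18 h at 37 °C, growth read at OD620. MIC taken as lowest concentration showing no growth versus MH broth control.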

Staphylococcus aureus [3] = test: Antibacterial activity against scottish methicillin-resistant Staphylococcus aureus isolate 106 isolated from patient nasal swab after 18 hrs by microtiter plate reader assay; assay type: functional; conditions: isolate 106, 18 h; method in brief: as §1
Staphylococcus aureus [4] = test: Antibacterial activity against scottish methicillin-resistant Staphylococcus aureus isolate 124 isolated from patient open wound after 18 hrs by microtiter plate reader assay; assay type: functional; conditions: isolate 124, 18 h; method in brief: as §1
Staphylococcus aureus [5] = test: Antibacterial activity against scottish methicillin-resistant Staphylococcus aureus isolate 116 isolated from patient knee abscess after 18 hrs by microtiter plate reader assay; assay type: functional; conditions: isolate 116, Knee; method in brief: as §1
Staphylococcus aureus [6] = test: Antibacterial activity against epidemic methicillin-resistant Staphylococcus aureus isolate 15 isolated from patient urine infection after 18 hrs by microtiter plate reader assay; assay type: functional; conditions: isolate 15, Urine; method in brief: as §1
Staphylococcus aureus [7] = test: Antibacterial activity against scottish methicillin-resistant Staphylococcus aureus isolate 161 (PF161) isolated from patient thigh abscess after 18 hrs by microtiter plate reader assay; assay type: functional; conditions: isolate 161, Thigh muscle; method in brief: as §1
Staphylococcus aureus [8] = test: Antibacterial activity against scottish methicillin-resistant Staphylococcus aureus isolate 126 isolated from patient nasal swab after 18 hrs by microtiter plate reader assay; assay type: functional; conditions: isolate 126, 18 h; method in brief: as §1
Staphylococcus aureus [9] = test: Antibacterial activity against scottish methicillin-resistant Staphylococcus aureus […] isolated from patient arm cellulitis after 18 hrs by microtiter plate reader assay; assay type: functional; conditions: isolate 153, 18 h; method in brief: as §1
Staphylococcus aureus [10] = test: Antibacterial activity against scottish methicillin-resistant Staphylococcus aureus isolate 105 isolated from patient toe wound after 18 hrs by microtiter plate reader assay; assay type: functional; conditions: isolate 105, 18 h; method in brief: as §1
Staphylococcus aureus [11] = test: Antibacterial activity against epidemic methicillin-resistant Staphylococcus aureus isolate 16 isolated from patient graft wound after 18 hrs by microtiter plate reader assay; assay type: functional; conditions: isolate 16, 18 h; method in brief: as §1
Staphylococcus aureus [12] = test: Antibacterial activity against scottish methicillin-resistant Staphylococcus aureus isolate 161 (PF161d) isolated from patient buttock abscess after 18 hrs by microtiter plate reader assay; assay type: functional; conditions: isolate 161, 18 h; method in brief: as §1
Escherichia coli = test: Antibacterial activity against Escherichia coli ATCC 25922 by agar diffusion method with regression line analysis

For `CC(=O)O[C@H]1[C@H](C)[C@H](O)[C@H](C)[C@@H](O)[C@@H](C)/C=C/C=C\C(=O)NC2=C(C)C(=O)c3c(c(O)c(C)c4c3[C@H](O)[C@](C)(O/C=C/[C@H](O)[C@H]1C)O4)C2=O` [CHAXAMYCIN D], which MIC (Staphylococcus aureus [1]) is on record?
The MIC was 0.05 µg/mL (≈ 0.0731 µM).

What about the MIC (Staphylococcus aureus [2]) of the same compound?
The MIC was 0.06 µg/mL (≈ 0.0878 µM).

And the MIC (Staphylococcus aureus [3])?
Its MIC is 0.25 µg/mL (≈ 0.366 µM).

And the MIC (Staphylococcus aureus [4])?
Its MIC is 0.13 µg/mL (≈ 0.19 µM).

What about the MIC (Staphylococcus aureus [5]) of the same compound?
Its MIC is 0.13 µg/mL (≈ 0.19 µM).

What about the MIC (Staphylococcus aureus [6]) of the same compound?
Its MIC is 0.06 µg/mL (≈ 0.0878 µM).

What about the MIC (Staphylococcus aureus [7]) of the same compound?
The MIC was 0.13 µg/mL (≈ 0.19 µM).

What about the MIC (Staphylococcus aureus [8]) of the same compound?
The MIC was 0.13 µg/mL (≈ 0.19 µM).

What about the MIC (Staphylococcus aureus [9]) of the same compound?
The MIC was 0.25 µg/mL (≈ 0.366 µM).

What about the MIC (Staphylococcus aureus [10]) of the same compound?
The MIC was 0.13 µg/mL (≈ 0.19 µM).

What about the MIC (Staphylococcus aureus [11]) of the same compound?
Its MIC is greater than 32 µg/mL.

What about the MIC (Staphylococcus aureus [12]) of the same compound?
The MIC was 0.25 µg/mL (≈ 0.366 µM).

And the MIC (Escherichia coli)?
The MIC was 1.21 µg/mL (≈ 1.77 µM).

How did the MIC (Staphylococcus aureus [2]) turn out when `CO[C@H]1/C=C/O[C@@]2(C)Oc3c(C)c(O)c4c(O)c(c(/C=N/N5CCN(C)CC5)c(O)c4c3C2=O)NC(=O)/C(C)=C\C=C\[C@H](C)[C@H](O)[C@@H](C)[C@@H](O)[C@@H](C)[C@H](OC(C)=O)[C@@H]1C` [RIFAMPIN] was run?
Its MIC is 0.002 µg/mL (≈ 0.00243 µM).

And the MIC (Staphylococcus aureus [3])?
The MIC was 0.004 µg/mL (≈ 0.00486 µM).

And the MIC (Staphylococcus aureus [5])?
Its MIC is 0.002 µg/mL (≈ 0.00243 µM).

And the MIC (Staphylococcus aureus [6])?
Its MIC is 0.002 µg/mL (≈ 0.00243 µM).

And the MIC (Staphylococcus aureus [10])?
The MIC was 0.002 µg/mL (≈ 0.00243 µM).

What about the MIC (Staphylococcus aureus [11]) of the same compound?
Its MIC is 4 µg/mL (≈ 4.86 µM).
